An excerpt weighted towards active compounds, which were near 2.6% of everything screened.
Ecoli rRNA inh – inhibits bacterial ribosomal RNA function over humanized ribosomes; GFP signal change (wild-type ribosome), % (concentration not given with the values); hit rate 1.6% among 350,000; E. coli WT GFP vs humanized-ribosome RFP mutants, fluorescence, 24 h; hits give low values; DMSO median 0, no signal -100; AID 720706;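 active = significant combined selectivity score with lowered wild-type GFP, culture density cut under 30%, mutant RFP and density less affected; inactive = any of these conditions unmet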
SR-BI HDL uptake – blocks mouse SR-BI lipid uptake from DiI-HDL; ldlA[mSR-BI] CHO cells, DiI-HDL uptake fluorescence, 3 h; Q61009; inhibition, % at 12.5 µM; hit rate 0.96% among 320,000;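 active = mean replicate inhibition of at least 70% and a set share of replicates each scoring 70 or more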;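 note: 0% = median of neutral control wells and 100% = median of positive control wells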
Target sequence (Q61009 whole entry, looked up): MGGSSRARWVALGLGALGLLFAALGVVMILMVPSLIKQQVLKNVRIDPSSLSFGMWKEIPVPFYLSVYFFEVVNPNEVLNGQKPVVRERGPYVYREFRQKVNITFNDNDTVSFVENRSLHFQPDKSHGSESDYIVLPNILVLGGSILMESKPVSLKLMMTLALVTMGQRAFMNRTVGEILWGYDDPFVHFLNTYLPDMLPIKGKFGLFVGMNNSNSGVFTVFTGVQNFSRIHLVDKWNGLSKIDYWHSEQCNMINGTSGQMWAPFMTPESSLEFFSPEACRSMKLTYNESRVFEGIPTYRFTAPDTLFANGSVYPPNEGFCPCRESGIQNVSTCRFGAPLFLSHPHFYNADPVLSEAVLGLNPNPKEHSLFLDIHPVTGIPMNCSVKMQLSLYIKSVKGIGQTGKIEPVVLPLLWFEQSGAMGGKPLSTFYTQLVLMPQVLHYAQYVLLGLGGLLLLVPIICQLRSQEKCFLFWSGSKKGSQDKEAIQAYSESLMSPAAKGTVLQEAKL
dFosB activator – activators of mouse delta FosB homodimer; P13346; purified delta FosB, TAMRA-CDK5 oligo fluorescence polarization; percent of positive-control signal above neutral wells; activation, % at 25 µM; hit rate 0.99% among 340,000;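 active = mean activation above about 17%, with every replicate also reaching it, limit read from the data, passing the limit was not always enough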
PvdQ acylase – P. aeruginosa PvdQ acylase inhibition; inhibition, % at 10 µM; purified PvdQ acylase, fluorescence plate reader; hit rate 0.063% among 340,000; in the data active = inhibition above about 30%, passing the limit was not always enough;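 note: 0% = vehicle neutral wells and 100% = reference inhibitor wells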
SR-BI uptake up – activators of SR-BI mediated HDL lipid uptake | AID 504775 | CHO ldlA[mSR-BI] cells, DiI-HDL uptake fluorescence, 3 h; 100 = double the neutral-control signal | hit rate 0.096% among 320,000 | activation, % at 12.5 µM;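 active = mean replicate activation of at least 60% and every replicate at or above 60%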;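 note: 0% = median plate neutral-control signal and 100% = twice that signal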
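material = CHO ldlA[mSR-BI] cells | medium = Ham's F12 with 0.5% BSA, HEPES 25 mM, pH 7.4 | reagent = fluorescent DiI-HDL, 10 µg/mL final | compound dosing = single-point compound dose | incubation = 3 h, 37 °C | measured by = bottom-read fluorescence, 550/595 nm | measure = HDL uptake via cellular fluorescence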
XiGFP reactiv – activators of X-chromosome reactivation in mouse fibroblasts; hit rate 0.055% among 360,000; XiGFP mouse fibroblasts, % GFP-positive cells imaging, 3 d; cells co-treated with 5-aza-dC sensitizer; scaled so ellipticine positive control = 100%; activation, % at 7.58 µM;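 active = mean normalized replicate activation at least 10% and every replicate at or above 10%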;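 note: 0% = median of on-plate neutral control wells and 100% = ellipticine 6 µM median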
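System: XiGFP fibroblasts, SV40-immortalized. Medium: DMEM plus 5-aza-dC sensitizer. Doses: single point. Timing: 3 d treatment, 15 min room-temperature fixation. Control set: ellipticine 6 µM.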
* hit, by the source's call; . = not tested or not shown; ! = not confirmed by another sample.

SMILES	Ecoli rRNA inh	SR-BI HDL uptake	dFosB activator	PvdQ acylase	SR-BI uptake up	XiGFP reactiv
COc1ccc(/C=C2\SC(=O)N(CC(=O)NCCC(C)C)C2=O)cc1OC	6.5	6.0	13.9	-3.2	-6.0	0.0
Cc1c(NC(=O)/C(C#N)=C/c2ccc(-c3ccc(Cl)c(Cl)c3)o2)c(=O)n(-c2ccccc2)n1C	-3.1	73.8*	7.5	0.7	-73.7	0.0
COc1cc(C(=O)Oc2ccccc2/C=N/NC(=O)c2ccc(Cl)cc2)cc(OC)c1OC	1.5	117.2*	2.4	-18.7	-117.2	-0.1
OC1CCCN(Cc2ccc3ccc4cccc5ccc2c3c45)C1 (stereo unspecified)	.	2.7	67.9*	7.1	-2.7	.
CCC(=O)N1CCN(c2ccc(Cl)cc2NC(=O)c2cccc([N+](=O)[O-])c2)CC1	18.1	70.8*	-13.8	0.8	-70.8	-0.1
O=c1c2cc(Br)ccc2[nH]c(=S)n1Cc1ccccn1	1.3	-6.8	-5.3	3.3	6.8	0.0
CCC1Oc2ccc(C)cc2N(CC(=O)NC2CCCCC2)C1=O (stereo unspecified)	14.9	88.6*	-4.3	-4.8	-88.6	0.1
O=c1[nH]c(N/N=C/c2ccccc2)nc2ccccc12	.	-35.6	-13.2	-0.9	35.6	.
COC(=O)C1=CN(c2ccc(F)cc2)C=C(C(=O)OC)C1c1ccc([N+](=O)[O-])cc1	7.5	61.2	-9.3	-0.3	-61.2	0.3
O=C(Nc1ccc(N2CCCCCC2)cc1)c1cccc(S(=O)(=O)N2CCOCC2)c1	-3.0	71.0*	2.2	-10.9	-71.0	-0.2
CCC(CO)[n+]1c(C)cc(/C=C2\Sc3ccccc3N2Cc2ccccc2)cc1C (stereo unspecified)	5.8	47.8	23.8*	15.9	-47.8	102.7*
CC(C)(C)c1cc(CN2CCN(CCO)CC2)cc(C(C)(C)C)c1O	.	-0.8	1.0	-16.6	0.8	.
CCOC(=O)c1c(C)nc(C)c(C(=O)OCC)c1-c1ccc(OC)cc1	-38.0*	9.6	0.2	-9.1	-9.6	.
Cn1c(C(=O)N2CCN(Cc3ccc4c(c3)OCO4)CC2)cc2c(=O)n(C)c3ccccc3c21	-7.4	76.1*	7.2	-0.8	-76.1	0.0
CC(C)NC(=O)N1Cc2cc(C(=O)NC3CCCCC3)nc(-c3cccc(-c4cccnc4)c3)c2[C@@H]1CCO	-40.3*!	.	.	.	.	0.0
COC(=O)c1[nH]c2cc(OC)c(OC)cc2c1/C=N/Nc1ccccc1	-19.1*	121.5*	-6.7	-15.2	-121.4	0.0
C=CCc1c(C)nc2c(C)cccc2c1SC(=N)N	-22.5*	-4.6	-1.4	25.8	4.6	0.0
O=C(N/N=C/c1ccccn1)c1ccccc1	-25.5*	-18.0	-11.0	-6.3	18.0	0.0
O=Cc1c(OCc2ccccc2)ccc2ccccc12	-36.6*	34.5	-3.1	-5.5	-34.5	0.1
Cc1ccc2[nH]c3c(Cl)ncnc3c2c1	-29.3*	10.0	-32.7	3.8	-10.0	0.2
Cc1c(C(=O)O)oc2ccc(S(=O)(=O)NC3CCCCCCC3)cc12	-28.8*	-43.5	-8.0	-3.8	43.5	0.1
Cc1ccccc1NC(=O)N1C2CCCC1CC(NC(=O)C1CC1)C2 (stereo unspecified)	.	3.2	-0.1	-13.1	.	.
N#C/C(=C/c1cn(-c2ccccc2)nc1-c1cccc(OCc2ccccc2)c1)C(=O)NCCCn1ccnc1	.	-84.3	31.3*	-2.8	84.4*	6.2
O=C(Nc1nc2ccc(F)cc2s1)C1=COCCO1	-20.1*	34.1	-8.0	17.7	-34.1	0.0
Cc1cc(/C=N/NC(=O)c2ccc(CN3CCOCC3)cc2)c(C)n1-c1ccccc1	.	72.0*	-9.7	-13.5	-72.0	.
SMILES	Ecoli rRNA inh	SR-BI HDL uptake	dFosB activator	PvdQ acylase	SR-BI uptake up	XiGFP reactiv
O=C(Nc1nc2c(s1)CCCC2)c1cc(-c2ccncc2)nc2ccccc12	.	76.0*	4.0	9.9	-76.0	0.0
CCCCn1nc(NC(=O)c2cccs2)c2cc3cc(OC)ccc3nc21	.	82.0*	-0.6	-11.6	-82.0	.
COc1ccc(NC2=NCC(=O)N2Cc2cccs2)cc1	.	-11.7	-8.5	-15.8	11.7	.
Cc1cc(Br)cc(/C=N/NC(=O)c2ccc3c(c2)OCO3)c1O	15.3	146.1*	15.3	-2.8	-146.1	-0.1
CCn1c2c(c(=N)c3c1CCC3)CCC2	0.9	-11.8	-1.2	-9.8	11.8	0.0
NS(=O)(=O)c1ccc2nc(NC(=O)c3ccc4ncsc4c3)sc2c1	.	13.8	15.7	-8.7	-13.8	.
O=C1c2cccc(OCc3ccc(F)cc3)c2CCN1Cc1ccccc1	.	25.4	-3.3	-10.8	-25.4	4.0
O=C(CCc1ccccc1)c1ccc2c(c1)OCCCO2	.	-4.1	0.6	-13.5	4.1	.
O=C(NC1CC2CCCC(C1)N2C(=O)NC1CCCCC1)c1ccccc1 (stereo unspecified)	.	-26.8	-4.2	-11.5	26.8	.
NNC(=O)c1cc2c(s1)-c1cc(Cl)ccc1SC2	-11.0	99.5*	-6.2	-6.0	-99.5	0.0
C/C=C/c1cnc2c(c1)C(=O)N([C@@H](C)CO)C[C@@H](C)[C@@H](CN(C)C(=O)Nc1cccc(OC)c1)O2	-3.7	.	.	.	.	0.1
O=c1cc(O)c2ccc(O)cc2o1	-23.2	-15.8	-1.1	-2.5	15.8	.
COC(=O)Nc1nc(-c2ccccc2)c(C(=O)c2ccccc2)s1	.	90.6*	-9.9	-4.7	-90.6	.
CC(c1ccncn1)N(C)Cc1nc(Cc2ccccc2F)no1 (stereo unspecified)	6.3	-30.3	-9.7	6.2	30.3	0.0
COc1ccc(N2C(=O)C3C4C=CC(c5ccccc5)(C3C2=O)C2C(=O)N(c3ccc(OC)cc3)C(=O)C42)cc1 (stereo unspecified)	13.7	50.9	-4.3	1.2	-50.9	0.0
Cc1sc(N/N=C/c2cccs2)nc1-c1ccccc1	.	72.6*	-8.3	-5.2	-72.6	0.2
CCOc1ccc(C(C)=O)cc1CSc1nnnn1-c1ccc(O)cc1	-14.9	14.3	-16.3	-6.2	-14.3	0.2
CCN1CCN(C(=S)Nc2ccc(Cl)c(Cl)c2)CC1	-11.8	-22.2	-2.0	-10.1	22.2	0.0
CCN(CC)CCCNc1nc(-c2ccccc2)nc2ccccc12	.	-31.7	-10.4	-11.1	31.7	.
Cc1cc(N2C(=O)C(O)=C(C(=O)c3ccco3)C2c2cccc(Cl)c2)no1 (stereo unspecified)	-31.9*	-7.2	-4.7	4.2	7.2	-0.1
COCCNC(=O)C[C@@H]1CC[C@@H]2[C@@H](COc3ccc(NC(=O)c4cc(C)on4)cc3C(=O)N2C)O1	1.4	.	.	.	.	0.1
COc1ccc(OC)c(/C=N/NC(=O)c2[nH]ncc2Br)c1	10.8	.	.	.	.	0.0
